How the values were obtained:
Bile acid receptor = target: T1, Bile acid receptor (Homo sapiens, UniProt Q96RI1); assay: Antagonist activity at GST-tagged FXRalpha LBD (unknown origin) assessed as inhibition of CDCA-induced bio-SRC-1 recruitment after 30 mins by fluorescence based HTRF assay
T1 sequence (Q96RI1 whole entry): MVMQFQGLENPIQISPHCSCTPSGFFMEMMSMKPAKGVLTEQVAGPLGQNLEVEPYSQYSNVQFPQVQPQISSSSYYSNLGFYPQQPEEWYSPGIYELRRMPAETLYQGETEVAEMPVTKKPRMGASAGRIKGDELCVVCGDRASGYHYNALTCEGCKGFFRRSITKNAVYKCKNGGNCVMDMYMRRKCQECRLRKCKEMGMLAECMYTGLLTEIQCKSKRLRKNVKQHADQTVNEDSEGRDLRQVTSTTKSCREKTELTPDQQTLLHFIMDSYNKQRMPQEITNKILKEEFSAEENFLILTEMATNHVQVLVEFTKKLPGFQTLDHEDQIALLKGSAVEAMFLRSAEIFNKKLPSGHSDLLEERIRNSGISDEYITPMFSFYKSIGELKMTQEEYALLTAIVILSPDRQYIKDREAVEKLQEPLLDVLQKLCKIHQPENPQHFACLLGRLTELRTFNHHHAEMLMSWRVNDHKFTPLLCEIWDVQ
Method in brief: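 HTRF coactivator-recruitment assay: 10 nM GST-FXRα LBD with 100 nM biotinylated SRC-1 peptide, with CDCA as agonist present. Compounds were tested at a single concentration or a concentration series, incubated 30 min at room temperature, then fluorescence read. Values are mean SD of triplicate measurements.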

[1] = target: T2, Bile acid receptor (Homo sapiens) (UniProt Q96RI1); assay: Ratio of guggulsterone IC50 to compound IC50 for GST-tagged FXRalpha LBD (unknown origin) assessed as inhibition of CDCA-induced bio-SRC-1 recruitment after 30 mins by fluorescence based HTRF assay
T2 sequence (whole entry): T1 sequence (Q96RI1 whole entry)

SMILES | IC50 (Bile acid receptor) | Ratio IC50 [1]
CCCCCCc1cc(C(C)=O)c(O)cc1OCCCCCC(C)(C)c1nnn[nH]1 | 3.2 µM | –
CCc1cc(C(C)=O)c(OC)cc1OCCCCCC(C)(C)c1nnn[nH]1 | 5.5 µM | –
CCc1cc(C(C)=O)c(OCC2CCCCC2)cc1OCCCCCC(C)(C)c1nnn[nH]1 | 2.9 µM | –
CCc1cc(C(C)=O)c(OCc2ccccc2)cc1OCCCCCC(C)(C)c1nnn[nH]1 | 1.1 µM | 100
CCc1cc(CC)c(OCCCCCC(C)(C)c2nn[nH]n2)cc1O | 3.1 µM | –
CCCCC(=O)c1cc(CC)c(OCCCCCC(C)(C)c2nnn[nH]2)cc1O | 5.4 µM | –
CCCCCCC(=O)c1cc(CC)c(OCCCCCC(C)(C)c2nnn[nH]2)cc1O | 8.4 µM | –
CCc1cc(C(C)=O)c(OC(C)c2ccccc2)cc1OCCCCCC(C)(C)c1nnn[nH]1 (configuration not stated) | 1.7 µM | –
CCCCc1cc(C(C)=O)c(OCc2ccccc2)cc1OCCCCCC(C)(C)c1nnn[nH]1 | 7.8 µM | –
CCc1cc(C(=O)C(C)C)c(O)cc1OCCCCCC(C)(C)c1nnn[nH]1 | 8.6 µM | –
CCCCc1cc(CC)c(O)cc1OCCCCCC(C)(C)c1nnn[nH]1 | 8.7 µM | –
CCc1cc(CC)c(OCc2ccccc2)cc1OCCCCCC(C)(C)c1nnn[nH]1 | 3.5 µM | –
CCc1cc(C(C)=O)c(O)cc1OCCCCCC(C)(C)C(=O)O | > 100 µM | –
CCc1cc(C(C)=O)c(OC2CCCC2)cc1OCCCCCC(C)(C)c1nnn[nH]1 | 3.3 µM | –

More lines, in order of falling IC50 (Bile acid receptor), values ahead:

IC50 (Bile acid receptor) | Ratio IC50 [1] | SMILES
35.2 µM | – | CCc1cc(C(C)=O)c(O)cc1OCCCCCC(C)(C)c1nn[nH]n1 [LY-255283]
25.2 µM | – | CCCc1cc(C(C)=O)c(O)cc1OCCCCCC(C)(C)c1nnn[nH]1
8.5 µM | – | CCC(=O)c1cc(CC)c(OCCCCCC(C)(C)c2nnn[nH]2)cc1O
5.8 µM | – | CC(=O)c1cc(CC(C)C)c(OCCCCCC(C)(C)c2nnn[nH]2)cc1O
3.1 µM | – | CCc1cc(C(=O)c2ccccc2)c(O)cc1OCCCCCC(C)(C)c1nnn[nH]1
1.5 µM | – | CCCCc1cc(C(C)=O)c(O)cc1OCCCCCC(C)(C)c1nnn[nH]1
1.2 µM | – | CCc1cc(C(C)=O)c(OCc2cccc(C)c2)cc1OCCCCCC(C)(C)c1nnn[nH]1

Reference: ChEMBL document CHEMBL3112454, “Discovery and SAR study of hydroxyacetophenone derivatives as potent, non-steroidal farnesoid X receptor (FXR) antagonists” (Bioorg Med Chem, 2014)
